Test results taken from ChEMBL document CHEMBL4610084, “Antibacterial and ATP Synthesis Modulating Compounds from Salvia tingitana” (2020).

Legend:
Type in all cases: functional
[1] = tested on: Enterococcus gallinarum; assay: Antibacterial activity against Vancomycin resistant Enterococcus gallinarum MB111 after 24 hrs by microdilution assay; details: MB111, 24 h
In short: (§1)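 Broth microdilution MIC, run as in an earlier cited report. Strains are clinical isolates identified by standard methods and MALDI-TOF; E. faecalis MB19 and MB51 are Ligurian seawater isolates. Highest concentration tested was 128 μg/mL. MICs are given in μg/mL and μM, with oxacillin and vancomycin as reference antibiotics.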

[2] = tested on: Enterococcus faecium; assay: Antibacterial activity against Enterococcus faecium MB2 after 24 hrs by microdilution assay; details: MB2, 24 h
In short: (§2)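 Broth microdilution MIC against clinical or seawater-isolated strains (identified by standard procedures and MALDI-TOF), with compound solutions and testing as in earlier work. MIC reported in μg/mL and μM.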

[3] = tested on: Enterococcus faecium; assay: Antibacterial activity against Enterococcus faecium MB152 after 24 hrs by microdilution assay; details: MB152, 24 h; in short: as §2
[4] = tested on: Enterococcus faecalis; assay: Antibacterial activity against Vancomycin resistant Enterococcus faecalis MB19 after 24 hrs by microdilution assay; details: MB19, 24 h; in short: as §1
[5] = tested on: Enterococcus durans; assay: Antibacterial activity against Enterococcus durans MB113 after 24 hrs by microdilution assay; details: MB113, 24 h; in short: as §2
[6] = tested on: Enterococcus faecalis; assay: Antibacterial activity against Vancomycin resistant Enterococcus faecalis MB1 after 24 hrs by microdilution assay; details: MB1, 24 h; in short: as §1
[7] = tested on: Enterococcus avium; assay: Antibacterial activity against Enterococcus avium MB119 after 24 hrs by microdilution assay; details: MB119, 24 h; in short: as §2
[8] = tested on: Enterococcus casseliflavus; assay: Antibacterial activity against Vancomycin resistant Enterococcus casseliflavus MB159 after 24 hrs by microdilution assay; details: MB159, 24 h; in short: as §1
[9] = tested on: Enterococcus faecalis; assay: Antibacterial activity against Vancomycin resistant Enterococcus faecalis MB51 after 24 hrs by microdilution assay; details: MB51, 24 h; in short: as §1
[10] = tested on: Enterococcus faecium; assay: Antibacterial activity against Enterococcus faecium MB3 after 24 hrs by microdilution assay; details: MB3, 24 h; in short: as §2
[11] = tested on: Enterococcus faecalis; assay: Antibacterial activity against Enterococcus faecalis MB76 after 24 hrs by microdilution assay; details: MB76, 24 h; in short: as §1
[12] = tested on: Staphylococcus lugdunensis; assay: Antibacterial activity against Staphylococcus lugdunensis MB96 after 24 hrs by microdilution assay; details: MB96, 24 h; in short: as §2
[13] = tested on: Staphylococcus warneri; assay: Antibacterial activity against Methicillin-resistant Staphylococcus warneri MB74 after 24 hrs by microdilution assay; details: MB74, 24 h; in short: as §1
[14] = tested on: Staphylococcus saprophyticus; assay: Antibacterial activity against Staphylococcus saprophyticus MB41 after 24 hrs by microdilution assay; details: MB41, 24 h; in short: as §2
[15] = tested on: Staphylococcus aureus; assay: Antibacterial activity against Methicillin-resistant Staphylococcus aureus MB188 after 24 hrs by microdilution assay; details: MB188, 24 h; in short: as §1
[16] = tested on: Staphylococcus capitis; assay: Antibacterial activity against Methicillin-resistant Staphylococcus capitis MB71 after 24 hrs by microdilution assay; details: MB71, 24 h; in short: as §1
[17] = tested on: Staphylococcus aureus; assay: Antibacterial activity against Methicillin-resistant Staphylococcus aureus MB18 after 24 hrs by microdilution assay; details: MB18, 24 h; in short: as §1
[18] = tested on: Staphylococcus hominis; assay: Antibacterial activity against Methicillin-resistant Staphylococcus hominis MB124 after 24 hrs by microdilution assay; details: MB124, 24 h; in short: as §1
[19] = tested on: Staphylococcus simulans; assay: Antibacterial activity against Staphylococcus simulans MB94 after 24 hrs by microdilution assay; details: MB94, 24 h; in short: as §2
[20] = tested on: Staphylococcus haemolyticus; assay: Antibacterial activity against Methicillin-resistant Staphylococcus haemolyticus MB115 after 24 hrs by microdilution assay; details: MB115, 24 h; in short: as §1
[21] = tested on: Staphylococcus epidermidis; assay: Antibacterial activity against Methicillin-resistant Staphylococcus epidermidis MB169 after 24 hrs by microdilution assay; details: MB169, 24 h; in short: as §1
[22] = tested on: Staphylococcus epidermidis; assay: Antibacterial activity against Methicillin-resistant Staphylococcus epidermidis MB165 after 24 hrs by microdilution assay; details: MB165, 24 h; in short: as §1

Row | Compound | MIC [1] | MIC [2] | MIC [3] | MIC [4] | MIC [5] | MIC [6] | MIC [7] | MIC [8] | MIC [9] | MIC [10] | MIC [11] | MIC [12] | MIC [13] | MIC [14] | MIC [15] | MIC [16] | MIC [17] | MIC [18] | MIC [19] | MIC [20] | other results
1 | CN[C@H](CC(C)C)C(=O)N[C@H]1C(=O)N[C@@H](CC(N)=O)C(=O)N[C@H]2C(=O)N[C@H]3C(=O)N[C@H](C(=O)N[C@H](C(=O)O)c4cc(O)cc(O)c4-c4cc3ccc4O)[C@H](O)c3ccc(c(Cl)c3)Oc3cc2cc(c3O[C@@H]2O[C@H](CO)[C@@H](O)[C@H](O)[C@H]2O[C@H]2C[C@](C)(N)[C@H](O)[C@H](C)O2)Oc2ccc(cc2Cl)[C@H]1O [VANCOMYCIN] | 11 µM | 1.38 µM | 177 µM | 22.1 µM | 0.69 µM | 22.1 µM | 0.69 µM | 2.76 µM | 44.2 µM | 88.3 µM | 88.3 µM |  |  |  |  |  |  |  |  |  | 
2 | COc1ccc(-c2cc(=O)c3c(O)c(OC)c(OC)cc3o2)cc1O [EUPATORIN] | 186 µM | 372 µM | 372 µM | 186 µM | > 128 µg/mL | 186 µM | 186 µM | 372 µM | 372 µM | > 128 µg/mL | 186 µM | > 128 µg/mL | > 128 µg/mL | > 128 µg/mL | > 128 µg/mL | > 128 µg/mL | > 128 µg/mL | > 128 µg/mL | > 128 µg/mL | > 128 µg/mL | MIC [21]: > 128 µg/mL; MIC [22]: > 128 µg/mL
3 | COc1ccc(-c2cc(=O)c3c(OC)c(OC)c(OC)cc3o2)cc1OC [SINENSETIN] | 172 µM | 344 µM | 172 µM | 344 µM | 344 µM | 86 µM | 344 µM | 172 µM | 172 µM | 344 µM | 344 µM | > 128 µg/mL | 344 µM | > 128 µg/mL | 344 µM | 344 µM | > 128 µg/mL | 344 µM | > 128 µg/mL | > 128 µg/mL | MIC [21]: 344 µM; MIC [22]: > 128 µg/mL
4 | COC(=O)[C@]1(C)CCC[C@]2(C)[C@H]3CCC(C)(/C=C/c4occc4C)O[C@]3(C)CC[C@H]21 (some centres undefined) | 309 µM | 309 µM | > 128 µg/mL | 309 µM | > 128 µg/mL | > 128 µg/mL | > 128 µg/mL | 309 µM | 309 µM | 309 µM | 309 µM | > 128 µg/mL | 309 µM | 309 µM | > 128 µg/mL | 155 µM | 309 µM | 309 µM | > 128 µg/mL | > 128 µg/mL | MIC [21]: 155 µM; MIC [22]: 309 µM
5 | COc1ccc(-c2cc(=O)c3c(OC)c(OC)c(OC)cc3o2)cc1 | 195 µM | 390 µM | 195 µM | 195 µM | 195 µM | 195 µM | 390 µM | 390 µM | 390 µM | 195 µM | 390 µM | > 128 µg/mL | 390 µM | > 128 µg/mL | > 128 µg/mL | 390 µM | 390 µM | 390 µM | > 128 µg/mL | > 128 µg/mL | MIC [21]: 390 µM; MIC [22]: > 128 µg/mL
6 | COC(=O)[C@]1(C)CCC[C@@]2(C)[C@H]1CC[C@@](C)(O)[C@@H]2CC/C(C)=C/[C@H](O)[C@H]1OC(=O)C=C1C | 143 µM | 286 µM | 286 µM | 143 µM | 286 µM | 143 µM | 286 µM | 143 µM | 286 µM | 143 µM | 143 µM | 286 µM | 143 µM | 286 µM | > 128 µg/mL | 286 µM | 286 µM | 286 µM | > 128 µg/mL | > 128 µg/mL | MIC [21]: 286 µM; MIC [22]: > 128 µg/mL
7 | CC1=CC(=O)O[C@@H]1C/C=C(\C)CC[C@@H]1[C@@]2(C)CCC[C@@]3(C)C(O)O[C@@H](C[C@@]1(C)O)[C@H]23 (some centres undefined) | > 128 µg/mL | > 128 µg/mL | > 128 µg/mL | > 128 µg/mL | > 128 µg/mL | > 128 µg/mL | > 128 µg/mL | > 128 µg/mL | > 128 µg/mL | > 128 µg/mL | > 128 µg/mL | > 128 µg/mL | > 128 µg/mL | > 128 µg/mL | > 128 µg/mL | > 128 µg/mL | > 128 µg/mL | > 128 µg/mL | > 128 µg/mL | > 128 µg/mL | MIC [21]: > 128 µg/mL; MIC [22]: > 128 µg/mL
8 | COC(=O)[C@]1(C)CCC[C@@]2(C)[C@H]1CC[C@@](C)(O)[C@@H]2CC/C(C)=C/C[C@H]1OC(=O)C=C1C | 148 µM | 296 µM | 296 µM | 148 µM | 296 µM | 74.1 µM | 296 µM | 296 µM | 296 µM | 148 µM | 148 µM | 296 µM | 148 µM | 296 µM | 296 µM | 148 µM | > 128 µg/mL | 296 µM | > 128 µg/mL | 296 µM | MIC [21]: > 128 µg/mL; MIC [22]: 296 µM
9 | Cc1onc(-c2ccccc2)c1C(=O)N[C@@H]1C(=O)N2[C@@H]1SC(C)(C)[C@@H]2C(=O)O [OXACILLIN] |  |  |  |  |  |  |  |  |  |  |  | 1.25 µM | 319 µM | 2.49 µM | 1280 µM | 638 µM | 638 µM | 39.9 µM | 0.62 µM | 39.9 µM | MIC [21]: 638 µM; MIC [22]: 638 µM
10 | COC1O[C@H]2C[C@@](C)(O)[C@H](CC/C(C)=C/CC3OC(=O)C=C3C)[C@@]3(C)CCC[C@]1(C)[C@H]23 (some centres undefined) | 296 µM | 296 µM | 148 µM | 148 µM | 296 µM | 296 µM | 296 µM | 148 µM | 296 µM | 296 µM | 296 µM | 296 µM | 148 µM | 296 µM | 296 µM | 74.1 µM | 296 µM | 148 µM | 296 µM | 296 µM | MIC [21]: 148 µM; MIC [22]: 148 µM
11 | COC1O[C@H]2C[C@@](C)(O)[C@H](CC/C(C)=C/[C@H](O)[C@H]3OC(=O)C=C3C)[C@@]3(C)CCC[C@]1(C)[C@H]23 (some centres undefined) | 143 µM | 286 µM | 286 µM | 286 µM | > 128 µg/mL | 143 µM | 143 µM | 286 µM | 143 µM | 143 µM | 143 µM | > 128 µg/mL | > 128 µg/mL | 286 µM | > 128 µg/mL | 286 µM | 286 µM | 286 µM | > 128 µg/mL | > 128 µg/mL | MIC [21]: 286 µM; MIC [22]: > 128 µg/mL
12 | CC1=CC(=O)OC1C/C=C(\C)CC[C@@H]1[C@@]2(C)CCC[C@@](C)(CO)[C@@H]2CC[C@@]1(C)O (some centres undefined) | 158 µM | 317 µM | 158 µM | 79.2 µM | > 128 µg/mL | 317 µM | 158 µM | 158 µM | 158 µM | 317 µM | 158 µM | > 128 µg/mL | 317 µM | 317 µM | > 128 µg/mL | 317 µM | 317 µM | 317 µM | > 128 µg/mL | > 128 µg/mL | MIC [21]: > 128 µg/mL; MIC [22]: 317 µM
13 | COC(=O)[C@]1(C)CCC[C@@]2(C)[C@H]1[C@@H](O)C[C@@](C)(O)[C@@H]2CC/C(C)=C/[C@H](O)[C@H]1OC(=O)C=C1C | 276 µM | 276 µM | 138 µM | 276 µM | 138 µM | 138 µM | 138 µM | 276 µM | 138 µM | 276 µM | 276 µM | > 128 µg/mL | 138 µM | > 128 µg/mL | > 128 µg/mL | 276 µM | 276 µM | 138 µM | > 128 µg/mL | 276 µM | MIC [21]: > 128 µg/mL; MIC [22]: 276 µM
